According to ChEMBL document CHEMBL1158354, “Condensed 1,4-dihydropyridines with various esters and their calcium channel antagonist activities” (2009):
The source made the active and inactive calls. The calls are words filed in the database; no cut-off is given here.

Key:
Oryctolagus cuniculus [1] = species: Oryctolagus cuniculus; assay: (§1) Antagonist activity at voltage dependent L-type calcium channel in New Zealand white rabbit sigmoid colon circular smooth muscle strip assessed as relaxation response relative to papaverine; type: functional
Oryctolagus cuniculus [2] = species: Oryctolagus cuniculus; assay: (§2) Antagonist activity at voltage dependent L-type calcium channel in New Zealand white rabbit sigmoid colon circular smooth muscle strip assessed as relaxation response; type: functional
Outline: (§3)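 Strips held at 1 g basal tension and equilibrated 60 min in Ca2+-free KHS, with the solution changed every 15 min. Strips were then placed in Ca2+-free, 80 mM K+ solution and contracted by cumulative Ca2+ (2.5, 5, 10 mM). At the contraction plateau, compounds were added cumulatively (10^-8–10^-4 M). Emax and pD2 (−log EC50) were derived from concentration–relaxation curves, n = 6.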

[3] = as §1; type: functional; conditions: Oryctolagus cuniculus
[4] = as §2; type: functional, Oryctolagus cuniculus; outline: as §3
[5] = (§4) Antagonist activity at voltage dependent L-type calcium channel in New Zealand white rabbit sigmoid colon circular smooth muscle strip assessed as induction of relaxation response in presence of Ca2+-activated potassium channel blocker tetraethylammonium; type: functional, Oryctolagus cuniculus; parameters: scale not given: the % may be the effect or the level left
Oryctolagus cuniculus [6] = species: Oryctolagus cuniculus; assay: as §4; type: functional

| Structure (SMILES) | Emax (Oryctolagus cuniculus [1]) | Activity (Oryctolagus cuniculus [2]) | pD2 (Oryctolagus cuniculus [2]) | Emax [3] | pD2 [4] | Activity [5] | Activity (Oryctolagus cuniculus [6]) |
| --- | --- | --- | --- | --- | --- | --- | --- |
| CC1=C(C(=O)OCC(C)C)C(c2cc(C(F)(F)F)cc(Cl)c2F)C2=C(CCC(C)(C)C2=O)N1 (stereo not drawn) | inactive | Dose-dependent effect | inactive |  |  |  |  |
| COCCOC(=O)C1=C(C)NC2=C(C(=O)CC(C)(C)C2)C1c1cc(C(F)(F)F)cc(Cl)c1F (stereo not drawn) |  | Dose-dependent effect |  | 45% | 5.11 |  |  |
| CC1=C(C(=O)OCc2ccccc2)C(c2cc(C(F)(F)F)cc(Cl)c2F)C2=C(CCC(C)(C)C2=O)N1 (stereo not drawn) | inactive | Dose-dependent effect | inactive |  |  |  |  |
| COCCOC(=O)C1=C(C)NC2=C(C(=O)C(C)(C)CC2)C1c1cc(C(F)(F)F)cc(Cl)c1F (stereo not drawn) |  | Dose-dependent effect |  | 43.7% | 4.89 |  |  |
| CC1=C(C(=O)OC(C)(C)C)C(c2cc(C(F)(F)F)cc(Cl)c2F)C2=C(CC(C)(C)CC2=O)N1 (stereo not drawn) | inactive | Dose-dependent effect | inactive |  |  |  |  |
| C=CCOC(=O)C1=C(C)NC2=C(C(=O)CC(C)(C)C2)C1c1cc(C(F)(F)F)cc(Cl)c1F (stereo not drawn) | inactive | Dose-dependent effect | inactive |  |  |  |  |
| C=CCOC(=O)C1=C(C)NC2=C(C(=O)C(C)(C)CC2)C1c1cc(C(F)(F)F)cc(Cl)c1F (stereo not drawn) | inactive | Dose-dependent effect | inactive |  |  |  |  |
| COC(=O)C1=C(C)NC2=C(C(=O)CC(C)(C)C2)C1c1cc(C(F)(F)F)cc(Cl)c1F (stereo not drawn) |  | Dose-dependent effect |  | 32.2% | 4.84 |  |  |
| CCOC(=O)C1=C(C)NC2=C(C(=O)C(C)(C)CC2)C1c1cc(C(F)(F)F)cc(Cl)c1F (stereo not drawn) |  | Dose-dependent effect |  | 23% | 5.06 |  |  |
| CC1=C(C(=O)OCc2ccccc2)C(c2cc(C(F)(F)F)cc(Cl)c2F)C2=C(CC(C)(C)CC2=O)N1 (stereo not drawn) | inactive | Dose-dependent effect | inactive |  |  |  |  |
| CC1=C(C(=O)OCC(C)C)C(c2cc(C(F)(F)F)cc(Cl)c2F)C2=C(CC(C)(C)CC2=O)N1 (stereo not drawn) | inactive | Dose-dependent effect | inactive |  |  |  |  |
| COC(=O)C1=C(C)NC(C)=C(C(=O)OC)C1c1ccccc1[N+](=O)[O-] [NIFEDIPINE] |  | Dose-dependent effect |  | 94% | 6.92 |  |  |
| CCOC(=O)C1=C(C)NC2=C(C(=O)CC(C)(C)C2)C1c1cc(C(F)(F)F)cc(Cl)c1F (stereo not drawn) |  | Dose-dependent effect |  | 22.8% | 4.74 |  |  |
| COC(=O)C1=C(C)NC2=C(C(=O)C(C)(C)CC2)C1c1cc(C(F)(F)F)cc(Cl)c1F (stereo not drawn) |  | Dose-dependent effect |  | 17.2% | 4.94 | 17.19% |  |
| CC1(C)CCC2=C(C1=O)C(c1cc(C(F)(F)F)cc(Cl)c1F)C1=C(COC1=O)N2 (stereo not drawn) | inactive | Dose-dependent effect | inactive |  |  |  | inactive |
| CC1(C)CC(=O)C2=C(C1)NC1=C(C(=O)OC1)C2c1cc(C(F)(F)F)cc(Cl)c1F (stereo not drawn) | inactive | Dose-dependent effect | inactive |  |  |  |  |
| CC1=C(C(=O)OC(C)(C)C)C(c2cc(C(F)(F)F)cc(Cl)c2F)C2=C(CCC(C)(C)C2=O)N1 (stereo not drawn) | inactive | Dose-dependent effect | inactive |  |  |  |  |
